Results of several laboratories.
Each line is one published result; the experiments were not run side by side.
Target: Mitogen-activated protein kinase 3 (MAPK3, Homo sapiens, UniProt P27361)

Cn1cncc1[C@@](O)(COc1ccc(C#N)cc1-c1ccc(OC(F)(F)F)cc1)c1ccc(C#N)cc1 — remaining binding (cell-free assay, competition with immobilised ligand; 1 µM): 83%
Nc1ncc(-c2nc(N3CCOCC3)nc(N3CCOCC3)n2)c(C(F)F)n1 — remaining binding (binding, competition with immobilised ligand; 10 µM): 89%
C[C@@H](O)[C@H](N)C(=O)N1CCC[C@H]1C(=O)N1CCC[C@H]1C(=O)N[C@H](C(N)=O)[C@@H](C)O — inhibition (enzyme activity, inhibitor; 30 µM): 3%
O=c1[nH]c2ccccc2n1C1CCN(Cc2ccc(-c3[nH]c4cc5ncnc5cc4nc3-c3ccccc3)cc2)CC1 — remaining signal (cell-free assay; 0.5 µM): 118%
Cc1nn(C)cc1-c1nc2c(N3CCN(Cc4ccc(Cl)cc4)CC3)c(Cl)cnc2[nH]1 — remaining binding (binding, competition with immobilised ligand; 1 µM): 100%
COc1cc(Nc2ncc(F)c(Nc3ccc4c(n3)NC(=O)C(C)(C)O4)n2)cc(OC)c1OC — inhibition (binding, competition with immobilised ligand; 10 µM): 0%
CC(C)(C)c1cc(C=C(C#N)C#N)cc(Br)c1O — remaining activity (enzyme activity, inhibitor; 0.5 µM): 105%
Cn1cc(-c2cc(F)cc(N3CCn4c(cc5c4CCCC5)C3=O)c2CO)cc(Nc2ccc(N3CCN(C4COC4)CC3)cn2)c1=O — inhibition (enzyme activity, inhibitor; 0.1 µM): 14%
COc1ncccc1-c1cnn2ccc(N3CCN(C(=O)OC(C)C)CC3)nc12 — remaining binding (binding, competition with immobilised ligand; 1 µM): 100%
N#CC1(c2ccccn2)CCN(Cc2cc(C(=O)O)c(=O)n3ccccc23)CC1 — remaining binding (cell-free assay, competition with immobilised ligand; 1 µM): 100%
CN[C@@]1(c2ccccc2Cl)CCCCC1=O — inhibition (enzyme activity, inhibitor; 30 µM): -4%
